Measurements as given in ChEMBL document CHEMBL1144557, “The novel C-5 aryl, alkenyl, and alkynyl substituted uracil derivatives of L-ascorbic acid: synthesis, cytostatic, and antiviral activity evaluations” (Bioorg Med Chem, 2007).
Converted amounts (≈) assume the structure as drawn.

Experiments:
Sindbis virus = assay: Antiviral activity against Sindbis virus-induced cytopathogenicity in Vero cells; assay type: functional
Human alphaherpesvirus 1 [1] = assay: Antiviral activity against HSV1 KOS-induced cytopathogenicity in HEL cells; assay type: functional; settings: Human alphaherpesvirus 1, KOS
[2] = tested on: Vesicular stomatitis virus; assay: Antiviral activity against in Vesicular stomatitis virus-induced cytopathogenicity in HEL cells; assay type: functional
[3] = Cytotoxicity against HEL cells; assay type: cell-based; settings: human
Outline: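 Cells seeded at 5 × 10³ cells/well and exposed to medium containing a range of test compound concentrations. After 3 days at 37 °C, cell morphology examined microscopically. Reported as minimum cytotoxic concentration (MCC), the concentration causing a microscopically detectable alteration of normal cell morphology.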

[4] = Antiproliferative activity against human Molt4/C8 cells; assay type: functional, cell-based; settings: MOLT-4
Outline: (§1)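 Suspension cells seeded at 50 × 10³ cells/well with a range of test compound concentrations. Cell number counted with a Coulter counter after 2 days (L1210) or 3 days (Molt4/C8, CEM). IC50 is the concentration that cuts cell growth by 50% versus untreated controls, read from plots of cell number (% of control) against concentration.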

L1210 = assay: Antiproliferative activity against mouse L1210 cells; assay type: functional, cell-based; outline: as §1
CCRF-CEM = assay: Antiproliferative activity against human CEM cells; assay type: functional, cell-based; outline: as §1
[5] = tested on: Vesicular stomatitis virus; assay: Antiviral activity against in Vesicular stomatitis virus- induced cytopathogenicity in HeLa cells; assay type: functional
MIA PaCa-2 = assay: Antiproliferative activity against human MiaPaCa2 cells after 72 hrs by MTT assay; assay type: functional, cell-based; settings: Homo sapiens, MIA PaCa-2, 72 h; read-out: IC50
Outline: (§2)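 Monolayers grown in DMEM with 10% FBS, 2 mM L-glutamine and penicillin/streptomycin at 37 °C, 5% CO2. Seeded at 1 × 10⁴–3 × 10⁴ cells/mL on day 0. Compounds from 0.04 M DMSO stocks added at five 10-fold dilutions (10⁻⁸–10⁻⁴ M final), with matched DMSO controls, for 72 h. MTT added for 4 h, formazan dissolved in DMSO, absorbance read at 570 nm. Percentage growth calculated against time-zero and untreated OD. IC50 is 50% inhibition of proliferation.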

HEp-2 = assay: Antiproliferative activity against human Hep2 cells after 72 hrs by MTT assay; assay type: functional, cell-based; settings: HEp-2, 72 h; outline: as §2
HeLa = assay: Antiproliferative activity against human HeLa cells after 72 hrs by MTT assay; assay type: functional, cell-based; outline: as §2
Human alphaherpesvirus 2 = assay: Antiviral activity against HSV2 G-induced cytopathogenicity in HEL cells; assay type: functional; settings: Human alphaherpesvirus 2, G
WI-38 = assay: Antiproliferative activity against human WI38 cells after 72 hrs by MTT assay; assay type: functional, cell-based; settings: WI-38, 72 h; outline: as §2
MCF7 = assay: Antiproliferative activity against human MCF7 cells after 72 hrs by MTT assay; assay type: functional, cell-based; settings: MCF7, 72 h; outline: as §2
Punta Toro virus = assay: Antiviral activity against Punta Toro virus-induced cytopathogenicity in Vero cells; assay type: functional
Human alphaherpesvirus 1 [6] = assay: Antiviral activity against HSV1 TK- KOS ACV -induced cytopathogenicity in HEL cells; assay type: functional; settings: Human alphaherpesvirus 1, KOS
Coxsackievirus B4 = assay: Antiviral activity against Coxsackie virus B4-induced cytopathogenicity in Vero cells; assay type: functional; settings: Enterovirus B
SW-620 = assay: Antiproliferative activity against human SW620 cells after 72 hrs by MTT assay; assay type: functional, cell-based; settings: SW-620, 72 h; outline: as §2

Row | SMILES | MIC (Sindbis virus) [µM] | MIC (Human alphaherpesvirus 1 [1]) [µM] | MIC [2] [µM] | MCC [3] [µM] | IC50 [4] [µM] | IC50 (L1210) [µM] | IC50 (CCRF-CEM) [µM] | MIC [5] [µM] | IC50 (MIA PaCa-2) [µM] | IC50 (HEp-2) [µM] | IC50 (HeLa) [µM] | MIC (Human alphaherpesvirus 2) [µM] | IC50 (WI-38) [µM] | IC50 (MCF7) [µM] | MIC (Punta Toro virus) [µM] | MIC (Human alphaherpesvirus 1 [6]) [µM] | MIC (Coxsackievirus B4) [µM] | IC50 (SW-620) [µM]
1 | C=Cc1cn(C/C=C2\OC(=O)C(OCc3ccccc3)=C2OCc2ccccc2)c(=O)[nH]c1=O | > 18 | > 18 | > 18 | 87 | 7.6 | 7.2 | 7.2 | > 18 | 22 | 14.2 | 14.5 | > 18 | 14.3 | 3.8 | > 18 | > 18 | > 18 | 15.6
2 | O=C1O/C(=C\Cn2cc(C#Cc3ccccc3)c(=O)[nH]c2=O)C(O)=C1O | > 4 | > 4 | 4 (≈ 1.41 µg/mL) | 20 | 8.2 | 8.1 | 7.6 | > 4 | 3 | 3 | 2 | 4 (≈ 1.41 µg/mL) | 1 | 1 | > 4 | > 4 | > 4 | 4
3 | O=C1O/C(=C\Cn2cc(-c3ccccc3)c(=O)[nH]c2=O)C(O)=C1O | > 100 | > 100 | > 100 | 100 | 322 | 354 | 282 | > 100 | > 100 | > 100 | > 100 | > 100 | > 100 | > 100 | > 100 | > 100 | > 100 | > 100
4 | C#Cc1cn(C/C=C2\OC(=O)C(OCc3ccccc3)=C2OCc2ccccc2)c(=O)[nH]c1=O | > 18 | > 18 | > 18 | ≥ 18 | 7.2 | 6.8 | 4.6 | > 18 | 8.7 | 4.6 | 3.2 | > 18 | 1.5 | 2.9 | > 18 | > 18 | > 18 | 5
5 | O=C1O/C(=C\Cn2cc(-c3cccs3)c(=O)[nH]c2=O)C(O)=C1O | > 100 | > 100 | > 100 | 100 | > 500 | > 500 | > 500 | > 100 | > 100 | > 100 | > 100 | > 100 | > 100 | > 100 | > 100 | > 100 | > 100 | > 100
6 | CC(C)=CCc1cn(C/C=C2\OC(=O)C(OCc3ccccc3)=C2OCc2ccccc2)c(=O)[nH]c1=O | > 4 | 4 (≈ 2 µg/mL) | > 4 | 20 | 8.3 | 8.2 | 7.7 | > 4 | 5 | 2.6 | 2 | 4 (≈ 2 µg/mL) | 2 | 4 | 4 (≈ 2 µg/mL) | > 4 | > 4 | 4
7 | O=C1O/C(=C\Cn2cc(-c3ccco3)c(=O)[nH]c2=O)C(O)=C1O | > 100 | > 100 | > 100 | 100 | ≥ 500 | ≥ 500 | 436 | > 100 | > 100 | > 100 | > 100 | > 100 | > 100 | > 100 | > 100 | > 100 | > 100 | > 100
